Assay results collected from several papers.
Protocols differ between the studies behind these lines.
Target: Serine/threonine-protein kinase 38-like (STK38L, Homo sapiens, UniProt Q9Y2H1)

SMILES | read-out | technique | tested at | remaining binding
CC1CCCN1c1nccc(-c2cnn3ncccc23)n1 (stereo not shown) | binding | – | 1 µM | 100%
O=C(c1ccc(Nc2ncc(Cl)c(-c3cc4ccccc4s3)n2)cc1)N1CCC(N2CCCC2)CC1 | binding | competition with immobilised ligand | 1 µM | 74%
COc1ncc2cc3ccccc3nc2c1C#N | binding | competition with immobilised ligand | 5 µM | 87%
Cc1cnn2ncc(-c3ccnc(N(C)C)n3)c2c1 | binding | – | 1 µM | 100%
N#CC1(c2ccccn2)CCN(Cc2cc(C(=O)N3CCCC3)c(=O)n3ccccc23)CC1 | cell-free assay | competition with immobilised ligand | 1 µM | 90%
O=C(c1ccc(Nc2nccc(-c3cc4ccccc4s3)n2)cc1)N1CCC(N2CCCC2)CC1 | binding | competition with immobilised ligand | 1 µM | 94%
C[C@@H](c1ccc(-n2cnc3c(N)ncnc32)cc1)N1CCc2nn(C)c(Cc3ccccc3)c2C1=O | binding | competition with immobilised ligand | 0.1 µM | 80%
C[C@H]1CCN(c2nccc(-c3cnn4ncccc34)n2)C1 | binding | – | 1 µM | 83%
CNC(=O)[C@@H]1CC[C@@H](n2c(-c3ccc4cnccc4c3)nc3ccc(C(=O)NCc4cccc(C(N)=O)c4)cc32)C1 | binding | competition with immobilised ligand | 1 µM | 100%
COc1ccc2c(c1)O[C@@H](c1ccc(OC)c(OC)c1)C[C@H]2NC(=O)C1(c2ccc3c(c2)OC(F)(F)O3)CC1 | cell-free assay | competition with immobilised ligand | 1 µM | 100%
CN(CCCC(F)(F)F)c1nccc(-c2cnn3ncccc23)n1 | binding | – | 1 µM | 100%
CN(C)C(=O)Cn1cc(-c2nc(C3(c4ccc(-c5cnc(N)nc5)cc4)CC3)no2)cn1 | cell-free assay | competition with immobilised ligand | 1 µM | 81%
Nc1ncc2c(n1)-c1c([nH]c3ccc(C#CC4CC4)cc13)CCCC2 | binding | competition with immobilised ligand | 1 µM | 100%
CC(C)(O)c1cncc(-c2nc3ccc(F)cc3n2C2CC2)c1 | cell-free assay | competition with immobilised ligand | 1 µM | 100%
O=C(NCC1CCOCC1)c1n[nH]cc1NC(=O)c1c(F)cccc1F | binding | competition with immobilised ligand | 1 µM | 87%
N[C@H]1CCN(c2nccc(-c3cnn4ncccc34)n2)C1 | binding | – | 1 µM | 100%
CNC(=O)Nc1ccc2c(c1)[C@@]1(CC2)OC(=O)N(CC(=O)N(Cc2ccc(F)cc2)[C@@H](C)C(F)(F)F)C1=O | binding | competition with immobilised ligand | 1 µM | 67%
COc1ccnn2ncc(-c3ccnc(N(C)C)n3)c12 | binding | – | 1 µM | 96%
O=C(NCCCN1CCOCC1)c1ccc(Nc2nccc(-c3cc4ccccc4s3)n2)cc1 | binding | competition with immobilised ligand | 1 µM | 100%
COc1cccc(CNC(=O)c2nc3scc(COCc4ccc(C(=O)O)cc4)c3c(=O)[nH]2)c1 | cell-free assay | competition with immobilised ligand | 1 µM | 87.7%
COc1cnc(Nc2cccc(S(N)(=O)=O)c2)nc1N1CCN(c2ccccc2)C(=O)C1 | binding | competition with immobilised ligand | 1 µM | 100%
c1cncc(-c2cccc(Nc3nccc(NC4CCCCC4)n3)c2)c1 | binding | competition with immobilised ligand | 10 µM | 100%
